Screening results: PubChem, Broad Institute
The entries come from a sample that favours hits as a whole.
T cruzi growth-1 – inhibitors of T. cruzi proliferation. T. cruzi beta-gal in NIH3T3, GalScreen luminescence, 90 h. inhibition, % at 8.34 µM. hit rate 5.9% among 77,000. AID 624255;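 active = mean inhibition above about 93%, with at least 55% of replicates each passing it, limit read from the data, passing the limit was not always enough; inconclusive = only one of those two conditions holds; inactive = neither condition holds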
IDH1 mut inh – IDH1 R132H (human) inhibition; O75874; IDH1 R132H reductase, diaphorase/resazurin fluorescence, 60 min; inhibition, % at 10 µM; hit rate 0.18% among 70,000; in the data active = inhibition above about 34%; inconclusive = no clear call, values can overlap the other calls; inactive = below about 11%
Target sequence (O75874 whole entry R132H): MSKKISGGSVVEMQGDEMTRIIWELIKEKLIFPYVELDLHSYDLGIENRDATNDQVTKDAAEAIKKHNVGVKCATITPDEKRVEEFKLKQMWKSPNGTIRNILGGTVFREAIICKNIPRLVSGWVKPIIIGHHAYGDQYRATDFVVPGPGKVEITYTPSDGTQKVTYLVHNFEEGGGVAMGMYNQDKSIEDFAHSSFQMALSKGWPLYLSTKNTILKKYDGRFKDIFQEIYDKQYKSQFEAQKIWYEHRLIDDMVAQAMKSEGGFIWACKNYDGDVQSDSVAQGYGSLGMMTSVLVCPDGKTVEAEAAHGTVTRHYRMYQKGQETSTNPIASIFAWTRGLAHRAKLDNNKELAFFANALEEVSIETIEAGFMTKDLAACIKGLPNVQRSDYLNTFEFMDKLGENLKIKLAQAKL
KDM4C inh – inhibitors of human demethylase GASC-1 KDM4C; Q9H3R0; GST-KDM4C 2-372, H3K9me3 peptide, LANCE TR-FRET; inhibition, % at 12.5 µM; hit rate 0.15% among 96,000;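 active = mean replicate inhibition above about 25%, with at least 55% of replicates also reaching it, limit read from the data, passing the limit was not always enough; inconclusive = only one of those two conditions met; inactive = neither condition met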
Target sequence (Q9H3R0 2-372 limits assumed): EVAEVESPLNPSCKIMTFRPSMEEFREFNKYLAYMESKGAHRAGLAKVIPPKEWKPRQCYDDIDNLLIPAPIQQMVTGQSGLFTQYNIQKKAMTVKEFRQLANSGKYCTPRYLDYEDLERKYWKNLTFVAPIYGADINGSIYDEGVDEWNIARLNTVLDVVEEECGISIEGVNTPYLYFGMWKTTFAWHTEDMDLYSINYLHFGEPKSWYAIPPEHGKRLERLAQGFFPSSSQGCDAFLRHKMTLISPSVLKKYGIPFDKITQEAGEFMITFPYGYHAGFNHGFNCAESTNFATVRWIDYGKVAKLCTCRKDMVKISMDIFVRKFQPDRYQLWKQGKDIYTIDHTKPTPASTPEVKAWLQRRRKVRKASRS
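reagent = H3K9me3 peptide substrate, Fe(II), 2-oxoglutarate | system = GST-tagged GASC-1 (JMJD2C) catalytic fragment, aa 2-372 | amount = enzyme final amount 10 nM | read-out = Fall in 671/618 emission ratio as inhibition | medium = HEPES buffer, pH 7.5, plus ascorbate | schedule = 30 min reaction, 60 min detection, RT | measured by = LANCE TR-FRET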
T cruzi growth-2 – inhibitors of T. cruzi proliferation. inhibition, % at 8.35 µM. AID 651739. shares compounds with T cruzi growth-1. hit rate 72% among 5,600. T. cruzi beta-gal in NIH3T3, GalScreen luminescence, 90 h;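 active = mean replicate inhibition above about 95% and at least 55% of replicates individually reaching it, limit read from the data; inconclusive = only one of the two criteria is met; inactive = neither criterion is met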
T cruzi growth-3 – blocks T. cruzi growth in NIH3T3 host cells. hit rate 21% among 5,600. T. cruzi beta-gal in NIH3T3, GalScreen luminescence, 90 h. inhibition, % at 2.09 µM. shares compounds with T cruzi growth-1;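 active = mean inhibition above about 95%, with at least 55% of replicates also reaching it, limit read from the data; inconclusive = meets just one of the two conditions; inactive = meets neither condition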
3T3 cytotox – cytotoxicity in mouse NIH/3T3 fibroblasts; shares compounds with T cruzi growth-1; AID 651742; NIH/3T3 viability, CellTiter-Glo ATP luminescence, 90 h; cytotoxicity (signal decrease), % at 8.35 µM; hit rate 14% among 5,600;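 active = mean signal decrease across replicates above about 35% based on untreated-well scatter, with enough replicates individually passing, limit read from the data; inconclusive = no rule stated though some were filed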
NIH3T3 tox 2 – cytotoxicity in mouse NIH/3T3 fibroblasts; shares compounds with T cruzi growth-1; NIH/3T3 viability, CellTiter-Glo ATP luminescence, 90 h; inhibition, % at 24.9 µM; hit rate 56% among 5,600;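 active = mean loss of cell viability signal at or above a set limit, and enough replicates individually reaching it; inconclusive = meets only the mean limit or only the replicate share; inactive = meets neither condition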
Of the large screens only hits and unclear results are named; the others gave an inactive call (follow-up assays come after a bar, where shown); ! = a repeat was not active.

C[C@H]1CCCCO[C@H](CN(C)C(=O)Nc2ccc(F)cc2)[C@@H](C)CN([C@@H](C)CO)C(=O)c2cc(NC(=O)Nc3ccccc3)ccc2O1	T cruzi growth-1 inconclusive (no result: IDH1 mut inh) | T cruzi growth-2 108 | T cruzi growth-3 inactive | 3T3 cytotox inactive | NIH3T3 tox 2 inactive
CN(C)c1ccc2c(c1)[C@@H]1C[C@@H](CC(=O)NCc3ccc(Cl)cc3)O[C@H](CO)[C@@H]1O2	KDM4C inh inconclusive
CC(C)CC#Cc1ccc2c(c1)O[C@@H](CN(C)S(=O)(=O)c1ccc(F)cc1)[C@@H](C)CN([C@@H](C)CO)S2(=O)=O	none (no result: T cruzi growth-1)
C/C=C/c1ccc2c(c1)O[C@@H](CN(C)Cc1ccncc1)[C@H](C)CN([C@@H](C)CO)S2(=O)=O	T cruzi growth-1 108 | T cruzi growth-2 108 | T cruzi growth-3 105 | 3T3 cytotox inactive | NIH3T3 tox 2 57
C[C@H](CO)N1C[C@H](C)[C@@H](CN(C)C(=O)Nc2ccc3c(c2)OCO3)Oc2cc(C#Cc3ccncc3)ccc2S1(=O)=O	none
CC(C)NC(=O)N1CCCCN2[C@H](C1)[C@@H](c1ccc(C#Cc3ccccc3F)cc1)[C@@H]2CO	none (no result: IDH1 mut inh)
C[C@H]1CCCCO[C@H](CN(C)Cc2ccncc2)[C@@H](C)CN([C@@H](C)CO)C(=O)c2cc(NC(=O)CCCN(C)C)ccc2O1	T cruzi growth-1 99 | T cruzi growth-2 inactive | T cruzi growth-3 inactive | 3T3 cytotox inactive | NIH3T3 tox 2 inactive
CC(C)C#Cc1ccc2c(c1)O[C@H](CN(C)C(=O)Nc1ccccc1)[C@@H](C)CN([C@H](C)CO)S2(=O)=O	none (no result: T cruzi growth-1, IDH1 mut inh)
C[C@@H]1CCCCO[C@@H](CN(C)C(=O)Nc2ccc(F)cc2)[C@@H](C)CN([C@H](C)CO)C(=O)c2cc(NC(=O)Nc3ccccc3)ccc2O1	none
CO[C@@H]1CN(C)C(=O)c2ccc(NC(=O)c3cccc(F)c3)cc2OC[C@H](C)N(C)C[C@H]1C	none
C[C@H](CO)N1C[C@H](C)[C@@H](CN(C)C(=O)Nc2ccccc2)Oc2ccc(NC(=O)Cn3cnnn3)cc2CC1=O	none
COc1ccc(-c2ccc(C3[C@H]4CNC[C@@H]3N4S(=O)(=O)c3cn(C)cn3)cc2)cc1 (stereo not given in full)	none (no result: T cruzi growth-1, IDH1 mut inh)
COc1ccc(NC(=O)N(C)C[C@@H]2Oc3cc(C#CCC(C)C)ccc3S(=O)(=O)N([C@@H](C)CO)C[C@H]2C)cc1	none
CCCNC(=O)N1[C@H](C#N)[C@H](c2ccccc2C2=CCCCC2)[C@@H]1CO	none (no result: T cruzi growth-1, IDH1 mut inh)
C[C@@H]1CN([C@@H](C)CO)C(=O)c2cc(NC(=O)Nc3ccc(F)cc3)ccc2O[C@@H](C)CCCCO[C@H]1CN(C)C(=O)c1ccccc1	none
COc1ccc2c3c([nH]c2c1)[C@H](CO)N(C(=O)Cc1ccccc1)CC31CCN(C(=O)Cc2ccccc2)CC1	none (no result: T cruzi growth-1, IDH1 mut inh)
C[C@@H]1CCCCO[C@@H](CN(C)Cc2ccc(C(F)(F)F)cc2)[C@@H](C)CN([C@@H](C)CO)C(=O)c2cc(NC(=O)CCCN(C)C)ccc2O1	T cruzi growth-1 100 | T cruzi growth-2 105 | T cruzi growth-3 inactive | 3T3 cytotox inactive | NIH3T3 tox 2 102
COc1ccc(CN(C)C[C@H]2OCCCC[C@H](C)Oc3ccc(NC(=O)Nc4ccccc4)cc3C(=O)N([C@@H](C)CO)C[C@@H]2C)cc1	none (no result: IDH1 mut inh)
C[C@H](CO)N1C[C@H](C)[C@H](CN(C)S(=O)(=O)c2cccs2)Oc2ncc(-c3cc4ccccc4o3)cc2C1=O	T cruzi growth-1 123.0 | T cruzi growth-2 110.0 | T cruzi growth-3 inactive | 3T3 cytotox 35.1 | NIH3T3 tox 2 inactive
O=C(C[C@@H]1C[C@@H]2c3cc(NC(=O)Nc4ccc(C(F)(F)F)cc4)ccc3O[C@@H]2[C@@H](CO)O1)NCC1CC1	none (no result: T cruzi growth-1)
Cc1noc(C)c1NC(=O)Nc1ccc2c(c1)C(=O)N([C@H](C)CO)C[C@@H](C)[C@H](CN(C)C(=O)NC1CCCCC1)O2	none (no result: IDH1 mut inh)
Cc1ccc(N(C(C)C(=O)Nc2cc([N+](=O)[O-])ccc2C)S(C)(=O)=O)cc1 (stereo not given)	none (no result: T cruzi growth-1, KDM4C inh)
CCCN(C)C[C@H]1Oc2cc(-c3cncnc3)ccc2S(=O)(=O)N([C@H](C)CO)C[C@H]1C	none (no result: T cruzi growth-1)
C[C@@H]1CN([C@@H](C)CO)S(=O)(=O)c2ccc(/C=C/c3ccccc3)cc2O[C@H]1CN(C)C(=O)c1ccccc1	T cruzi growth-1 126.6 | T cruzi growth-2 110.0 | T cruzi growth-3 inactive | 3T3 cytotox 55.4 | NIH3T3 tox 2 85.0
OC[C@H]1[C@H](c2ccc(C#Cc3ccccc3F)cc2)[C@H]2CN(Cc3cncnc3)CCCCN21	T cruzi growth-1 101.0 (no result: IDH1 mut inh) | T cruzi growth-2 107.8 | T cruzi growth-3 inactive | 3T3 cytotox 39.5 | NIH3T3 tox 2 102.9
CC(C)NC(=O)N(C)C[C@H]1OCCCC[C@@H](C)Oc2ccc(NC(=O)C3CCCCC3)cc2C(=O)N([C@H](C)CO)C[C@@H]1C	T cruzi growth-1 98.7! (no result: IDH1 mut inh) | T cruzi growth-2 inactive | T cruzi growth-3 inactive | 3T3 cytotox inactive | NIH3T3 tox 2 inactive
CC(C)(C)[S@@](=O)N1Cc2cc(C(=O)NCCc3ccncc3)nc(-c3cccc(-c4ccccc4)c3)c2[C@H]1CCO	none (no result: T cruzi growth-1, IDH1 mut inh)
Cc1ccc(S(=O)(=O)Nc2ccc3c(c2)C(=O)N([C@H](C)CO)C[C@H](C)[C@@H](CN(C)C(=O)Nc2ccccc2)OCCCC[C@@H](C)O3)cc1	none
CCOc1ccccc1NC(=O)Cn1cnc2scc(-c3ccc(Cl)cc3)c2c1=O	none (no result: T cruzi growth-1, KDM4C inh)
COc1cccc(-c2ccccc2[C@@H]2[C@@H](CO)N(C(=O)Cc3ccccc3)[C@H]2C#N)c1	none (no result: T cruzi growth-1, IDH1 mut inh)
COCC(=O)Nc1ccc2c(c1)C(=O)N(C)C[C@H](OC)[C@@H](C)CN(C(=O)c1cccnc1)[C@H](C)CO2	none
C[C@H](O)C#Cc1ccc2c(c1)O[C@H](CN(C)Cc1ccncc1)[C@H](C)CN([C@@H](C)CO)S2(=O)=O	none
COc1cccc(-c2ccc([C@H]3[C@H](CO)N4CCCCN(C(=O)NC(C)C)C[C@@H]34)cc2)c1	T cruzi growth-1 108 (no result: IDH1 mut inh) | T cruzi growth-2 110 | T cruzi growth-3 inactive | 3T3 cytotox 37 | NIH3T3 tox 2 31
Cc1ccc(S(=O)(=O)Nc2ccc3c(c2)C(=O)N([C@@H](C)CO)C[C@H](C)[C@@H](CN(C)Cc2ccc4c(c2)OCO4)OCCCC[C@@H](C)O3)cc1	T cruzi growth-1 98 (no result: IDH1 mut inh) | T cruzi growth-2 102 | T cruzi growth-3 inactive | 3T3 cytotox inactive | NIH3T3 tox 2 105
COc1cccc(-c2ccc([C@H]3[C@@H](CO)N(C(=O)Cc4ccccc4)[C@H]3C#N)cc2)c1	T cruzi growth-1 96.7 (no result: IDH1 mut inh) | T cruzi growth-2 95.7 | T cruzi growth-3 98.5 | 3T3 cytotox inactive | NIH3T3 tox 2 36.7
